Converted amounts (≈) assume the structure as drawn. The source made the active and inactive calls. The calls are words filed in the database; no cut-off is given here. Square brackets hold non-standard residues; d marks the D form. Peptide text beside a SMILES is read from it.

The subject of data set [1] is Staphylococcus aureus. Nature of the data set: Induction of morphological changes in Staphylococcus aureus ATCC 25923 assessed as cell damage at MIC concentration by transmission electron microscopic analysis. The class given is functional, organism-based. The gist of the method: (§1)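 Cells were pelleted at 4 °C, washed in 0.1 M PBS pH 7.2, and fixed overnight (4% formaldehyde, 1.25% glutaraldehyde, ruthenium red). Post-fixed in 1% OsO4, dehydrated through ethanol, embedded in epoxy resin and imaged by TEM.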

The next data set deals with Escherichia coli. The experiment in a line: Bactericidal activity against Escherichia coli ATCC 33694 assessed as inhibition of bacterial growth at MIC concentration incubated for 48 hrs by broth microdilution assay. The class given is functional, organism-based. An outline of the steps: (§2)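 From broth-microdilution wells showing no growth, 10 µL was spotted onto agar and incubated 48 h at 37 °C. Plates were inspected for colonies. Fidaxomicin at 1 µM served as control.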
(In general: In broth dilution the organism is exposed to a series of concentrations in liquid medium.)

The test system of another data set is Listeria monocytogenes. Nature of the data set: Bactericidal activity against Listeria monocytogenes ATCC 15313 assessed as inhibition of bacterial growth at MIC concentration incubated for 48 hrs by broth microdilution assay. The class given is functional, organism-based. The gist of the method: as §2
Data set [2] has as its system Staphylococcus aureus. The experiment in a line: Bactericidal activity against Staphylococcus aureus ATCC 25923 assessed as inhibition of bacterial growth at MIC concentration incubated for 48 hrs by broth microdilution assay. The class given is functional, organism-based. An outline of the steps:
as §2

For data set [3], the system named is Staphylococcus aureus. Nature of the data set: Antibacterial activity against Staphylococcus aureus ATCC 25923 assessed as reduction in surviving bacteria at MIC concentration measured within 6 hrs by time-kill kinetic analysis. The data set is classed as functional. An outline of the steps:
(§3)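 Samples (5 µL) taken at 0, 1, 2, 4, 6, 12, 18 and 24 h, tenfold diluted in 0.85% NaCl, and plated on TSA overnight at 37 °C for CFU counts. Two independent duplicates.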

The next data set has as its system Pseudomonas aeruginosa. Nature of the data set: Bactericidal activity against Pseudomonas aeruginosa BAA 1744 assessed as inhibition of bacterial growth at MIC concentration incubated for 48 hrs by broth microdilution assay. The class given is functional, organism-based. An outline of the steps:
as §2

For data set [4], the system named is Staphylococcus aureus. The experiment in a line: Induction of morphological changes in Staphylococcus aureus ATCC 25923 assessed as appearance of detached fragments at MIC concentration by transmission electron microscopic analysis. The data set is classed as functional, organism-based. An outline of the steps:
as §1

Data set [5] relates to Staphylococcus aureus. Nature of the data set: Induction of morphological changes in Staphylococcus aureus ATCC 25923 assessed as leakage of intracellular content at MIC concentration by transmission electron microscopic analysis. The data set is classed as functional, organism-based. The gist of the method: as §1
Data set [6] in a line: Retention time of compound by RP-HPLC analysis. The data set is classed as physicochemical. An outline of the steps:
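Analytical reversed-phase HPLC.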

The test system of data set [7] is Staphylococcus aureus. The experiment in a line: Bactericidal activity against methicillin resistant Staphylococcus aureus BAA 2313 assessed as inhibition of bacterial growth at MIC concentration incubated for 48 hrs by broth microdilution assay. The data set is classed as functional, organism-based. An outline of the steps:
(§4)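 Plates were incubated 48 h at 37 °C and examined for colonies. A fidaxomicin-treated culture at 1 µM served as the control.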

Data set [8] concerns Staphylococcus aureus. The experiment in a line: Antibacterial activity against Staphylococcus aureus ATCC 25923 assessed as reduction in colony forming units at MIC concentration measured after 2 hrs by time-kill kinetic analysis. The data set is classed as functional. An outline of the steps: as §3
The test system of data set [9] is Staphylococcus aureus. The experiment in a line: Antibacterial activity against Staphylococcus aureus ATCC 25923 assessed as reduction in bacterial growth at MIC concentration measured after 24 hrs by time-kill kinetic analysis. The class given is functional, organism-based. The gist of the method:
as §3

In data set [10] the test system is Enterococcus faecium. Nature of the data set: Bactericidal activity against vancomycin resistant Enterococcus faecium BAA 2317 assessed as inhibition of bacterial growth at MIC concentration incubated for 48 hrs by broth microdilution assay. The data set is classed as functional, organism-based. The gist of the method: as §4
In data set [11] the test system is Salmonella enterica. Nature of the data set: Antibacterial activity against Salmonella enterica ATCC 13314 assessed as inhibition of bacterial growth incubated for 24 hrs by absorbance based microplate reader analysis. The class given is functional. The gist of the method:
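Broth microdilution. An overnight single-colony culture in recommended broth was diluted 1:10 000, and peptide serial dilutions in DMSO were added (4 µL into 196 µL). Plates incubated 24 h at 37 °C, aerobic or anaerobic as required, then OD600 read. Inhibition was calculated against pathogen-only and blank wells.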

For data set [12], the system named is Staphylococcus aureus. Nature of the data set: Induction of morphological changes in Staphylococcus aureus ATCC 25923 assessed as extracellular protrusions by measuring fragments of lysed cell wall at MIC concentration by transmission electron microscopic analysis. The class given is functional, organism-based. An outline of the steps:
as §1

The test system of data set [13] is Enterococcus faecium. Nature of the data set: Antibacterial activity against vancomycin resistant Enterococcus faecium BAA 2317 assessed as inhibition of bacterial growth incubated for 24 hrs by absorbance based microplate reader analysis. The data set is classed as functional. Conditions: read-out: MIC100. The gist of the method:
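Broth microdilution. A single colony was grown 24 h in its recommended broth, then diluted 1:10 000 in the same medium. Peptide serial dilutions were added from DMSO stock at 4 µL per 196 µL inoculated medium. Plates were incubated aerobically or anaerobically as each pathogen requires, at 37 °C for 24 h, and OD600 was read. MIC was the lowest concentration giving 100% growth inhibition. Duplicate wells; assay repeated five times independently.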

The test system of data set [14] is Salmonella enterica. The experiment in a line: Bactericidal activity against Salmonella enterica ATCC 13314 assessed as inhibition of bacterial growth at MIC concentration incubated for 48 hrs by broth microdilution assay. The class given is functional, organism-based. The gist of the method:
as §2

A further data set concerns Clostridioides difficile. The experiment in a line: Bactericidal activity against Clostridium difficile ATCC 43602 assessed as inhibition of bacterial growth at MIC concentration incubated for 48 hrs by broth microdilution assay. The class given is functional, organism-based. An outline of the steps: as §2

As for `CC[C@H](C)[C@@H]1NC(=O)CNC(=O)CNC(=O)[C@H](CO)NC(=O)[C@H]([C@@H](C)CC)NC(=O)[C@H](CCCCN)NC(=O)[C@H](CO)NC(=O)[C@H](CC(C)C)NC(=O)[C@@H](C(C)C)NC(=O)[C@@H]2CCCN2C(=O)[C@H]([C@@H](C)CC)NC(=O)[C@H](C(C)C)NC(=O)[C@H](CC(C)C)NC(=O)[C@@H]2CCCN2C(=O)CNC1=O` (cyclo(LSKISGGIGPLVIP[dV])), the result in the data set with Staphylococcus aureus [1], in the data set on Escherichia coli, in the data set with Listeria monocytogenes, with Staphylococcus aureus [2], in the data set with Pseudomonas aeruginosa and with Staphylococcus aureus [4] was Active. Moreover, the result with Staphylococcus aureus [5], with Staphylococcus aureus [7], in the data set on Staphylococcus aureus [9], in the data set on Enterococcus faecium [10], in the data set on Staphylococcus aureus [12] and with Salmonella enterica [14] was Active. In the data set on Clostridioides difficile, the outcome was Active. Moreover, the results for the Activity in the data set with Staphylococcus aureus [3] and with Staphylococcus aureus [8] were 5 log10CFU/ml and 3 log10CFU/ml, respectively. The Retention_time in [6] worked out at 17.76 min. Further, the outcome with Salmonella enterica [11] was inactive. The MIC in the data set with Enterococcus faecium [13] worked out at 1.5 µM (≈ 2.15 µg/mL).

Source of the values: ChEMBL document CHEMBL6177914, “Human microbiome derived synthetic antimicrobial peptides with activity against Gram-negative, Gram-positive, and antibiotic resistant bacteria” (RSC Med Chem, 2025).
